This is a sample that favours compounds with a hit; in the whole collection about 3.9% have one here.
SR-BI uptake up – activators of SR-BI mediated DiI-HDL uptake, primary screen, ldlA[mSR-BI] CHO cells, DiI fluorescence. 320,000 tested, 0.096% active. AID 504775, 2011. 3 h; 100 = double the neutral-control signal. activation, % at 12.5 µM;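 active means mean replicate activation of at least 60% and every replicate at or above 60%; inconclusive means mean or all-replicate condition met, but not both; inactive means mean below 60% and not all replicates reaching 60%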;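 further: 0% = median plate neutral-control signal and 100% = twice that signal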
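Assay system: LDL receptor-deficient CHO ldlA cells overexpressing murine SR-BI / Medium: BSA-supplemented, HEPES-buffered Ham's F12, pH 7.4 / Probe or stimulus: DiI-labelled HDL at 10 µg/mL final / Timing: compound with DiI-HDL co-incubation, 3 h at 37 °C / Technique: bottom-read cell fluorescence after medium removal, ex 550/em 595 nm / Measure: HDL uptake via cellular fluorescence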
GAA850 FXN act – FXN promoter activators, primary screen, cell-based, luciferase luminescence, HEK293 lucGAA850. activation, % at 6 µM. HEK293 lucGAA850 FXN promoter luciferase reporter, 24 h; percent of 10 µM SAHA response. 360,000 tested, 0.56% active;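 active means activation above the average of all compounds screened plus 3 SD, cutoff fixed separately per campaign, cut at about 7.5% in these data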;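 further: 0% = DMSO wells and 100% = 10 µM SAHA wells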
AHR activator – AHR activators, primary screen, cell-based, luminescence, luciferase reporter, human. AHR-responsive luciferase reporter cells. activation, % at 5 µM. AID 2796, 2010. 320,000 tested, 2.5% active. Aryl hydrocarbon receptor (Homo sapiens), P35869; in the data active means activation above about 47%;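 further: 0% = vehicle wells and 100% = reference agonist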
HIF activator – HIF pathway transcriptional activators, primary screen, cell-based, U2OS HRE-luciferase, luminescence; U2OS HRE-luciferase reporter; normalized: DMSO 0%, desferrioxamine 100%; activation, % at 7.5 µM (by protocol); 300,000 tested, 0.32% active; AID 1910, 2009;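 active means mean activation of at least 10% of the iron chelator positive control signal, with at least half of replicates also reaching 10%; inconclusive means mean and replicate majority disagree about reaching 10%; inactive means mean and most replicates under 10%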
SR-BI HDL uptake – inhibitors of SR-BI mediated HDL lipid uptake, primary screen, ldlA[mSR-BI] cells, fluorescence, single point; inhibition, % at 12.5 µM; ldlA[mSR-BI] CHO cells, DiI-HDL uptake fluorescence, 3 h; Scavenger receptor class B member 1 (Mus musculus), Q61009; AID 488896, 2010; 320,000 tested, 0.96% active;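 active means mean replicate inhibition of at least 70% and a set share of replicates each scoring 70 or more; inconclusive means meets just one of the two criteria; inactive means fails both criteria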;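 further: 0% = median of neutral control wells and 100% = median of positive control wells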
ABCB6 inh 2 – ABCB6 transporter inhibitors, primary screen, K562-ABCB6 cells, flow cytometry, MLPCN library; ATP-binding cassette sub-family B member 6 (Homo sapiens), Q9NP58; K562-ABCB6 porphyrin accumulation, 1 h; stronger effect = lower value; fluorescence ratio to DMSO, % at 10 µM; 360,000 tested, 0.19% active;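 active means fluorescence ratio to DMSO below 75%, the collection mean minus 3 SD; inconclusive means too few cells collected in the well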;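 further: signal is porphyrin accumulated inside mitochondria; 100% equals median channel fluorescence of DMSO control wells; lower ratio means ABCB6 inhibition with less porphyrin fluorescence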
AHR act cf – AHR activators, confirmation, cell-based, luminescence, luciferase reporter, human | AID 2845, 2010 | human cells, AHR-responsive luciferase reporter | shares compounds with AHR activator | 2,300 tested, 87% active | activation, % at 9 µM; in the data active means activation above about 49%;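 further: HepG2 hepatoma cells carrying a DRE-driven firefly luciferase reporter; 0% = vehicle wells and 100% = reference agonist wells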
PXR act counter – human PXR activators, counter-screen for AHR activator project, cell-based, luciferase luminescence. shares compounds with AHR activator. cell-based PXR reporter. activation, % at 11.6 µM. 2,300 tested, 88% active. AID 434939, 2010; in the data active means activation above about 11%;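 further: human hepatoma DPX-2 cells expressing full-length human PXR; 0% = DMSO and 100% = reference agonist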
Target sequence (O75469 whole entry, looked up): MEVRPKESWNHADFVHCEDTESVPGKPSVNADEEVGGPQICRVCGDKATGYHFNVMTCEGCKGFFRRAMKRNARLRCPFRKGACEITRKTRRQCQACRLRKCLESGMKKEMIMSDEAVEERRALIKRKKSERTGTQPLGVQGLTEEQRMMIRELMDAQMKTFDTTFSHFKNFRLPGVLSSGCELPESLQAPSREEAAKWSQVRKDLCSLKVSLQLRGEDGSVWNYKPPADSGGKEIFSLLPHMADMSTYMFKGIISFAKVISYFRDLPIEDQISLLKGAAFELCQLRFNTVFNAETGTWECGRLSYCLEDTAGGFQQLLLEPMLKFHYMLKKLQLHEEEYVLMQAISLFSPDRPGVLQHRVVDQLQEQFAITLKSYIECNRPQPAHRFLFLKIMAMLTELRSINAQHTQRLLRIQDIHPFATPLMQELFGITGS
Active calls of the source: *; ? = inconclusive; . = no result shown.

SMILES	SR-BI uptake up	GAA850 FXN act	AHR activator	HIF activator	SR-BI HDL uptake	ABCB6 inh 2	AHR act cf	PXR act counter
CCN(CC)c1ccc(/C=C2\NC(=O)NC2=O)cc1	41	-1	88*	3	-41	105	56*	11*
CCOC(=O)c1ccc2c(c1)nc(-c1ccc(F)cc1)c1nccn12	-36	0	85*	0	36	90	99*	24*
CC1=CS/C(=C(/C#N)C(=O)N2CCOCC2)N1c1ccccc1	10	-1	0	1	-10	96	.	.
COc1ccc(C)cc1COC(=O)c1[nH]c(C)c(C(C)=O)c1C	-71	0	39	0	?	90	.	.
CCCC(=O)N1CCC1(C)C(=O)Nc1ccccn1 (centres undefined)	.	0	.	.	.	94	.	.
O=C1CCCCC1C(=O)c1cn(-c2ccc(Cl)c(Cl)c2)nn1 (centres undefined)	1	0	4	1	-1	100	.	.
CCOc1ccccc1NC(=O)c1ccoc1C	-48	1	81*	0	48	92	89*	13*
O=C(N/N=C/c1cccc([N+](=O)[O-])c1)c1c[nH]c2ccccc12	-6	2	97*	2	6	87	140*	19*
Clc1cc2nc(-c3cccnc3Cl)[nH]c2cc1Cl	-14	6	113*	4	14	98	108*	45*
CC(=O)c1cnc2c(-c3cccc(Br)c3)cnn2c1C	-15	3	16	1	15	97	.	.
CCn1c(=O)cc(OCC(=O)NCCc2cccc(C)c2)c2ccccc21	-7	3	17	0	7	105	.	.
Nc1ncc(-c2ccc([N+](=O)[O-])cc2)cn1	24	6	3	0	-24	90	.	.
CC(=O)c1sc(Nc2cccc3ccccc23)nc1C	-23	2	7	0	23	96	.	.
O=C(Nc1cccc(F)c1)c1ccc(S(=O)(=O)NCC2CCCO2)cc1 (centres undefined)	-24	-4	0	0	24	103	.	.
COC(=O)C1CCN(C(=O)CN(C)Cc2ccc(C(C)(C)C)cc2)CC1	.	1	-1	1	.	96	.	.
Cc1ccccc1NC(=S)N(CCCN1CCOCC1)Cc1ccccn1	19	-1	-1	1	-19	104	.	.
CCCCC(O)(CCN1CCOCC1)c1ccc(Cl)cc1 (centres undefined)	5	0	2	0	-5	101	.	.
Cn1c(CNc2ccc(Br)cc2)nc2ccccc21	-10	4	108*	5	10	99	185*	48*
COc1ccc(NC(=O)CSc2ccccc2)cc1S(=O)(=O)N1CCOCC1	8	1	4	-1	-8	101	.	.
O=C(NC(=S)Nc1ccccc1N1CCCC1)c1cccc(F)c1	-24	5	80*	0	24	117	91*	43*
CN1C(=O)/C(=C/c2ccccc2OCc2cccc(F)c2)NC1=S	-12	0	97*	0	12	106	74*	35*
COc1ccc(NC(=O)Nc2nnc(-c3cccs3)s2)cc1	.	4	90*	1	.	101	102*	37*
COc1ccccc1/C=N/NC(=O)C(=O)Nc1ccccc1OC(F)(F)C(F)F	-55	4	5	.	55	98	.	.
CCOc1ccccc1C(=O)Nc1cccc2ccccc12	-37	1	88*	0	37	88	63*	34*
O/N=C/c1cc(Cl)ccc1OCc1ccccc1Cl	-1	3	106*	1	1	91	103*	15*
SMILES	SR-BI uptake up	GAA850 FXN act	AHR activator	HIF activator	SR-BI HDL uptake	ABCB6 inh 2	AHR act cf	PXR act counter
CCOc1ccc(N=C(NN)c2ccc3ccccc3n2)cc1	-56	-10	108*	-2	56	99	110*	19*
c1ccc(-c2nnc(Cn3c4ccccc4c4nc5ccccc5nc43)o2)cc1	33	-2	.	.	-33	101	.	.
NC(=S)N/N=C/c1ccc(-c2ccc([N+](=O)[O-])cc2)o1	-71	2	92*	2	71*	113	118*	14*
Cc1cccc(-c2nnc(NC(=O)c3ccco3)s2)c1	13	4	164*	2	-13	95	129*	54*
COc1cc(NC(=O)C(=O)NCCN(C)C)c(OC)cc1Cl	-9	2	1	0	9	94	.	.
S=c1[nH]nc(-c2cc(-c3ccccc3)n[nH]2)n1/N=C/c1cccs1	.	3	132*	0	.	104	128*	39*
O=C(N/C(=C\c1ccco1)C(=O)N1CCOCC1)c1ccc([N+](=O)[O-])cc1	10	1	5	1	-10	98	.	.
COc1ccc(C(=O)Nc2cccc(OC(=O)c3ccc(C)c(C)c3)c2)cc1	-6	-3	7	3	6	99	.	.
CCOc1ccccc1OCCC(=O)Nc1ccc2c(c1)OCO2	2	1	17	.	-2	97	.	.
O=C(CN1CCCCC1)Nc1nnc(-c2ccccc2)s1	-30	0	109*	2	30	101	132*	27*
OCCNCc1cccc(Br)c1	17	-2	2	0	-17	96	.	.
N#C/C(=C\c1ccccc1[N+](=O)[O-])C(=O)NC1CCCCC1	-20	2	2	-1	20	94	.	.
Cc1ccccc1OCc1nc2ccccc2c(=O)n1/N=C/c1c[nH]c2ccccc12	-31	-1	85*	0	31	96	35	89*
c1ccc(-c2csc(=Nc3cccnc3)n2CC2CCCO2)cc1 (centres undefined)	-14	0	80*	1	14	104	55*	97*
COc1ccc(/C=N/NC(=O)c2ccn[nH]2)cc1COc1ccc(Cl)cc1	-13	3	87*	0	13	97	-5	11*
Cc1nc(C)c(-c2csc(Nc3ccc(N)cc3)n2)s1	-37	5	127*	0	37	96	22	19*
OCCNC(=S)Nc1cc(Cl)cc(Cl)c1	10	0	2	-1	-10	98	.	.
COc1ccc(CN2CCN(C(=O)c3ccc(S(=O)(=O)N4CCCCCC4)cc3)CC2)cc1F	-49	-2	.	.	49	101	.	.

Compound activity as filed in PubChem.
